Structures are written as SMILES. Calls of active or inactive are those of the source. The rule behind the calls is not given here.

Data set [1] can be described thus: Selectivity for HCV isolate BK NS4A-tethered single chain NS3 serine protease over human neutrophil elastase.
A further data set concerns Hepatitis C virus. In words: Antiviral activity against HCV in human Huh7 cells by replicon-based ELISA. The following applies: Huh-7. The data set is classed as functional, Hepacivirus hominis. In short, it runs like this:
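Replicon assay run only on compounds with good enzyme potency. The value is EC90, the concentration that inhibits 90% of replicon replication.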
(In general: Replicon systems follow genome replication, usually without infectious particles.)

The nature of data set [2]: Inhibition of HCV isolate BK NS4A-tethered single chain NS3 serine protease. Details: species or system Hepatitis C virus (isolate BK). In short, it runs like this:
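Continuous (kinetic) assay using the NS4A-tethered single-chain NS3 serine protease. The result is reported as K_i*, an equilibrium constant covering the reversible covalent ketone–serine adduct plus other inhibitor–enzyme contacts.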

The test system of the next data set is Rattus norvegicus. In words: (§1) AUC in rat at 3 mg/kg, po. The data set is classed as ADME, organism-based, Plasma. Also noted: dose 3 mg/kg, route oral. The following applies: in vivo.
Data set [3] in a line: as §1. The data set is classed as ADME, organism-based, Plasma. Details: dose 3 mg/kg, route oral. The following applies: plasma.
Data set [4] can be described thus: Bioavailability in monkey. The data set is classed as ADME, organism-based, Macaca mulatta. Particulars: rhesus monkey, in vivo.
Data set [5] in a line: Bioavailability in dog. The data set is classed as ADME, organism-based, Canis lupus familiaris. The following applies: in vivo.

Take `C=CCNC(=O)C(=O)C(CCC)NC(=O)[C@@H]1[C@@H]2[C@H](CN1C(=O)[C@@H](NC(=O)N[C@H](CN1C(=O)c3ccccc3S1(=O)=O)C(C)(C)C)C(C)(C)C)C2(C)C` (some centres not stated): the Selectivity ratio in data set [1] was found to be 310. For the same compound, the EC90 (usually the point of the concentration-response curve where the effect stands at 90%) in the data set with Hepatitis C virus worked out at 230 nM. The inhibitory constant (Ki) (in general, the equilibrium dissociation constant of an inhibitor or competing ligand from its target) in data set [2] was found to be 15 nM.
On to `C=CCNC(=O)C(=O)C(CCC)NC(=O)[C@@H]1[C@@H]2[C@H](CN1C(=O)[C@@H](NC(=O)N[C@H](CN1Cc3ccccc3S1(=O)=O)C1CCCCC1)C(C)(C)C)C2(C)C` (some centres not stated), for which the Selectivity ratio in data set [1] came out at 55. The EC90 result in the data set on Hepatitis C virus (Hepacivirus hominis) is “inactive”. In data set [2], this compound had a Ki of 18 nM.
For the compound `C=CCNC(=O)C(=O)C(CCC)NC(=O)[C@@H]1[C@@H]2[C@H](CN1C(=O)[C@@H](NC(=O)N[C@H](CN1Cc3sccc3S1(=O)=O)C(C)(C)C)C1(C)CCCCC1)C2(C)C` (some centres not stated), the Selectivity ratio in data set [1] is 68. Further, the EC90 in the data set on Hepatitis C virus turned out to be 100 nM. Besides, the Ki in data set [2] is 3 nM.
As for `C=CCNC(=O)C(=O)C(CC1CCC1)NC(=O)[C@@H]1[C@@H]2[C@H](CN1C(=O)[C@@H](NC(=O)N[C@H](CN1Cc3ccccc3S1(=O)=O)C(C)(C)C)C(C)(C)C)C2(C)C` (some centres not stated), the Selectivity ratio in data set [1] worked out at 1500. For the same compound, in the data set with Rattus norvegicus, the Activity result is “Not Active”. Moreover, the outcome in the data set with Hepatitis C virus (Hepacivirus hominis) was inactive. The inhibition constant (Ki) in data set [2] was found to be 30 nM.
As to `C=CCNC(=O)C(=O)C(CCC)NC(=O)[C@@H]1[C@@H]2[C@H](CN1C(=O)[C@@H](NC(=O)N[C@H](CN1CCCCS1(=O)=O)C(C)(C)C)C(C)(C)C)C2(C)C` (some centres not stated), the Selectivity ratio in data set [1] was determined as 650. Further, in data set [3], the AUC (commonly concentration integrated over time) is 0.67 µM·h. The compound also registered an EC90 in the data set on Hepatitis C virus of 200 nM. This compound returned a Ki in data set [2] of 6 nM.
In the case of `C=CCNC(=O)C(=O)C(CCC)NC(=O)[C@@H]1[C@@H]2[C@H](CN1C(=O)[C@@H](NC(=O)N[C@H](CN1CCCS1(=O)=O)C(C)(C)C)C(C)(C)C)C2(C)C` (some centres not stated), the Selectivity ratio in data set [1] is 230. The AUC in data set [3] amounted to 0.09 µM·h. Also, the EC90 in the data set on Hepatitis C virus turned out to be 200 nM. Moreover, the Ki in data set [2] stood at 11 nM.
Turning to `C=CCNC(=O)C(=O)C(CCC)NC(=O)[C@@H]1[C@@H]2[C@H](CN1C(=O)[C@@H](NC(=O)N[C@H](CN1CCCCS1(=O)=O)C1CCCCC1)C(C)(C)C)C2(C)C` (some centres not stated), the Selectivity ratio in data set [1] stood at 50. This compound also showed an AUC in data set [3] of 0.18 µM·h. The compound further had an EC90 in the data set with Hepatitis C virus of 250 nM. For the same compound, the Ki in data set [2] was determined as 30 nM.
For `CC(C)(C)NC(=O)N[C@H](C(=O)N1C[C@H]2[C@@H]([C@H]1C(=O)NC(CC1CCC1)C(=O)C(N)=O)C2(C)C)C(C)(C)C` (some centres not stated) [BOCEPREVIR], the bioavailability – broadly, dose-corrected exposure relative to a reference, in per cent – in data set [4] was found to be 4%; in data set [5], 34%. In addition, it took 350 nM to reach the 90% level in the data set on Hepatitis C virus (EC90). In data set [2], this compound came in with a Ki of 14 nM.
Consider `C=CCNC(=O)C(=O)C(CCC)NC(=O)[C@@H]1[C@@H]2[C@H](CN1C(=O)[C@@H](NC(=O)N[C@H](CN1Cc3ccccc3S1(=O)=O)C(C)(C)C)C1CCCCC1)C2(C)C` (some centres not stated), for which, in data set [1], the Selectivity ratio stood at 19. For the same compound, the EC90 in the data set with Hepatitis C virus was 150 nM. In addition, the affinity in data set [2], expressed as Ki, was 7 nM.
In the case of `C=CCNC(=O)C(=O)C(CCC)NC(=O)[C@@H]1[C@@H]2[C@H](CN1C(=O)[C@@H](NC(=O)NC1(CN3Cc4sccc4S3(=O)=O)CCCCC1)C(C)(C)C)C2(C)C` (some centres not stated), the Selectivity ratio in data set [1] came to 130. Also, in the data set with Hepatitis C virus, the 90% effect concentration (EC90) stood at 400 nM. The compound also gave a Ki in data set [2] of 41 nM.
As for `C=CCNC(=O)C(=O)C(CCC)NC(=O)[C@@H]1[C@@H]2[C@H](CN1C(=O)[C@@H](NC(=O)N[C@H](CN1CCCNS1(=O)=O)C(C)(C)C)C(C)(C)C)C2(C)C` (some centres not stated), in data set [1], the Selectivity ratio was 80. The 90% effect level with Hepatitis C virus (EC90) was put at 350 nM. This compound showed a Ki in data set [2] of 59 nM.
For `C=CCNC(=O)C(=O)C(CCC)NC(=O)[C@@H]1[C@@H]2[C@H](CN1C(=O)[C@@H](NC(=O)N[C@H](CN1Cc3sccc3S1(=O)=O)C(C)(C)C)C(C)(C)C)C2(C)C` (some centres not stated), in data set [1], the Selectivity ratio amounted to 150. The compound also yielded an AUC in data set [3] of 0.43 µM·h. In the data set on Hepatitis C virus, this compound displayed an EC90 of 150 nM. The same compound came in with a Ki in data set [2] of 10 nM.
Consider `C=CCNC(=O)C(=O)C(CC1CC1)NC(=O)[C@@H]1[C@@H]2[C@H](CN1C(=O)[C@@H](NC(=O)N[C@H](CN1Cc3ccccc3S1(=O)=O)C(C)(C)C)C(C)(C)C)C2(C)C` (some centres not stated), for which the Selectivity ratio in data set [1] came to 1600. In data set [3], this compound showed an AUC of 0.705 µM·h. In addition, the EC90 with Hepatitis C virus is 150 nM. Besides, the affinity in data set [2], expressed as Ki, was 7 nM.
As to `C=CCNC(=O)C(=O)C(CCC)NC(=O)[C@@H]1[C@@H]2[C@H](CN1C(=O)[C@@H](NC(=O)N[C@H](CN1Cc3ccccc3S1(=O)=O)C(C)(C)C)C1(C)CCCCC1)C2(C)C` (some centres not stated), the Selectivity ratio in data set [1] is 50. In the data set with Hepatitis C virus, this compound gave an EC90 of 150 nM. In addition, affinity in data set [2] was put at a Ki of 5 nM.
Regarding `C=CCNC(=O)C(=O)C(CCC)NC(=O)[C@@H]1[C@@H]2[C@H](CN1C(=O)[C@@H](NC(=O)N[C@H](CN1Cc3ccccc3S1(=O)=O)C(C)(C)C)C(C)(C)C)C2(C)C` (some centres not stated), the Selectivity ratio in data set [1] was determined as 650. For the same compound, the AUC in data set [3] stood at 0.373 µM·h. In data set [2], the affinity, expressed as Ki, was 3 nM.
As to `C#CCCC(NC(=O)[C@@H]1[C@@H]2[C@H](CN1C(=O)[C@@H](NC(=O)N[C@H](CN1Cc3ccccc3S1(=O)=O)C(C)(C)C)C(C)(C)C)C2(C)C)C(=O)C(=O)NCC=C` (some centres not stated), in data set [1], the Selectivity ratio came to 380. Also, the Activity result in the data set with Rattus norvegicus is “Not Active”. The compound also yielded an EC90 with Hepatitis C virus of 250 nM. The Ki in data set [2] is 0.9 nM.
For `C=CCNC(=O)C(=O)C(CCCC)NC(=O)[C@@H]1[C@@H]2[C@H](CN1C(=O)[C@@H](NC(=O)N[C@H](CN1Cc3ccccc3S1(=O)=O)C(C)(C)C)C(C)(C)C)C2(C)C` (some centres not stated), the Selectivity ratio in data set [1] was 6100. For the same compound, the AUC in data set [3] was 1.43 µM·h. This compound returned an EC90 in the data set on Hepatitis C virus of 80 nM. In data set [2], the Ki amounted to 5 nM.
Consider `C=CCNC(=O)C(=O)C(CCC)NC(=O)[C@@H]1[C@@H]2[C@H](CN1C(=O)[C@@H](NC(=O)N[C@H](CN1CCCN(C)S1(=O)=O)C(C)(C)C)C(C)(C)C)C2(C)C` (some centres not stated), for which the Selectivity ratio in data set [1] was 490. In addition, in data set [3], the AUC amounted to 0.2 µM·h. This compound also returned an EC90 with Hepatitis C virus of 150 nM. This compound also returned a Ki in data set [2] of 14 nM.
In the case of `C=CCNC(=O)C(=O)C(CCC)NC(=O)[C@@H]1[C@@H]2[C@H](CN1C(=O)[C@@H](NC(=O)N[C@H](CN1Cc3sccc3S1(=O)=O)C(C)(C)C)C1CCCCC1)C2(C)C` (some centres not stated), the Selectivity ratio in data set [1] is 10. In addition, the concentration for an effect of 90% (EC90) with Hepatitis C virus worked out at 100 nM. In addition, affinity in data set [2] was put at a Ki of 14 nM.
